Bioassay records as filed in PubChem.
D1 mod – allosteric modulators of human D1 dopamine receptor | B-score at 10 µM | HEK293 D1, CRE-luciferase, dopamine EC30 potentiation; actives deviate in either direction | P21728 | AID 641 | 5.9% of 58,000 active;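 active = luminescence count or its row- and column-corrected plate score outside the 99.7% band of the plate's sample wells, on either side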
SF-1 act – activates the human nuclear receptor SF-1. activation, % at 10 µM. CHO-K1 Gal4-SF-1 LBD luciferase reporter; % increase over DMSO SF-1-specific signal. 1.9% of 65,000 active. AID 522;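 active = activation above the mean activation of all tested compounds plus 3 SD, cut at about 50% in these data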
Target sequence (Q13285 whole entry, looked up, the tested form may be a part): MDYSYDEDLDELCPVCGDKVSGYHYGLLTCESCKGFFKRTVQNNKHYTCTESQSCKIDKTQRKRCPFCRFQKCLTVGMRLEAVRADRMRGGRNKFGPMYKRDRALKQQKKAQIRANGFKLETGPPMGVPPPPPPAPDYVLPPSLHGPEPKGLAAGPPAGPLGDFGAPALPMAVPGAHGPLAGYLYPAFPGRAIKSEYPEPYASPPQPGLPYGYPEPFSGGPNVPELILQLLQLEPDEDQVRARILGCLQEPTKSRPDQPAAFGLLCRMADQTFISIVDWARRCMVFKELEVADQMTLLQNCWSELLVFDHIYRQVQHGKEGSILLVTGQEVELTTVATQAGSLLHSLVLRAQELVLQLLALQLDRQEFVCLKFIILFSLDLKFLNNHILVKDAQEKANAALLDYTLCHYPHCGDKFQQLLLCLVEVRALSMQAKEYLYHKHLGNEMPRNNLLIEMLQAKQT
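Material: Transient Gal4-SF-1 LBD reporter, CHO-K1 | Input: 4,000 cells/well | Dosing: One dose, 10 µM compound, 1% DMSO | Incubation: 20 h compound treatment, 37 °C | Detection: SteadyLite luciferase luminescence | Evaluation: Percent activation relative to DMSO median and mock-transfected background | Benchmarks: DMSO-treated SF-1-transfected cells as negative, DMSO-treated mock-transfected cells lacking SF-1 as background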
RORa activator – RORA (human) activation; P35398; CHO-K1 Gal4-RORA LBD luciferase reporter, luminescence; percent increase over mock-subtracted basal signal; activation, % at 10 µM; 1.5% of 65,000 active;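 active = activation above the mean of all tested compounds plus 3 SD, cut at about 49% in these data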;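 note: 0% = DMSO-treated RORA cells and 100% = added signal equal to DMSO minus mock-transfected cells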
M1 antagonist – blocks the rat M1 muscarinic receptor response to acetylcholine. P08482. CHO-M1 cells, Fluo-4 calcium, ACh EC80 antagonist mode; stronger effect = lower value. B-score at 10 µM. 3.4% of 64,000 active;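 active = calcium fluorescence response, raw or row-and-column corrected B-score, differing from the plate sample mean either way at a set confidence level, mostly lower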
Htt clearance – mutant huntingtin protein clearance; inhibition, % at 1.5 µM; HeLa Exon1htt(103Q)mCFP, aggregate imaging; zero = plate's median compound well; 0.42% of 47,000 active;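 active = inhibition of aggregate fluorescence above about 70%, also judged a hit by eye on the cell image, limit read from the data, passing the limit was not always enough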;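 note: cells exposed to compound for three days before fixation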
M1 ag – agonists of M1 muscarinic receptor. AID 626. B-score at 10 µM. 3% of 64,000 active. CHO-M1 cells, Fluo-4 calcium fluorescence, agonist mode; stronger effect = higher value;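 active = fluorescence rise, raw or as B-score row- and column-corrected plate score, outside the 99.7% band of its plate's samples, either direction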
M1 antag conf – M1 muscarinic receptor (rat) antagonism, confirmed | shares compounds with M1 antagonist | CHO-M1 cells, Fluo-4 calcium, ACh EC80 antagonism; stronger effect = lower value | calcium response (max-min fluorescence) at 10 µM | 43% of 1,700 active | AID 677;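 active = calcium response below the same-plate mean of wells given acetylcholine alone at its 80%-effect dose, minus 3 SD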;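 note: raw fluorescence intensity difference in arbitrary instrument units and not normalized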
mGluR4 antag – acts on human mGluR4 in M1 antagonist selectivity test | shares compounds with M1 antagonist | CHO-mGluR4 calcium flux, Fluo-4 fluorescence, glutamate EC80; stronger effect = lower value | fluorescence response (max-min) at 10 µM | 0.9% of 1,700 active | AID 678;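 active = fluorescence response below the plate's average for near-maximal glutamate wells, less 3 SD of those wells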;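 note: raw unnormalized fluorescence span taken in the window right after glutamate addition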
The depositor's hits bear a star; ? = inconclusive; / = not tested or not shown. The list is not random: actives were taken first. Their share in the collection is about 11%.

SMILES	D1 mod	SF-1 act	RORa activator	M1 antagonist	Htt clearance	M1 ag	M1 antag conf	mGluR4 antag
Cc1cc2ccccc2n1CCNC(=O)c1cccs1	-0.47	15	-5	-0.11	/	-0.074	/	/
Cc1ccc(SCCCCN2C(=O)NC(C)(C)C2=O)cc1	-0.068	13	11	-2.1*	7	0.76	480	194
CCOC(=O)C1CCN(C(=O)COc2ccc(Cl)cc2Cl)CC1	-0.36	3	-19	-0.14	/	-0.075	/	/
CC(=O)Nc1ccc(-c2nnc(SCc3c(C)cc(C)cc3C)n2C)cc1	/	/	/	/	16	/	/	/
Cn1c(CCN2CCCCC2)nc2cc(NS(=O)(=O)c3ccc(F)cc3)ccc21	-0.59	-18	27	-1.8*	/	-0.52	474*	207
CCN1CCN(c2nc3c(c(=O)n(C)c(=O)n3C)n2Cc2cccc3ccccc23)CC1	/	15	-14	-3.3*	-7	0.24	429*	202
COc1cccc(C(c2nnnn2Cc2ccc(F)cc2)N2CCC(C(N)=O)CC2)c1OC (configuration not stated)	0.65	11	-18	-0.42	?	0.52	/	/
CN(C)S(=O)(=O)c1cccc(C(=O)Nc2ccc(Cl)cn2)c1	/	65*	18	-3*	/	-0.095	683	175
CC1CCN(S(=O)(=O)c2ccc(NC(=O)CN3CCCC(C)C3)cc2)CC1 (configuration not stated)	/	/	/	/	22	/	/	/
Cc1nc2cc(CO)ccc2n1C	-0.58	11	2	-5.1*	/	-0.085	670	262
CC1Cn2c(nc3sc4c(c3c2=O)CCC4)N1CCO (configuration not stated)	0.16	32	0	-0.034	/	-0.62	/	/
COc1cc(Br)cc(CN2CCN(C/C=C/c3ccccc3)CC2)c1O	-1	8	-5	-16*	-14	-0.81	48*	222
Oc1c(CN2CCN(c3ccccn3)CC2)cc(Cl)c2cccnc12	-1.5	-67	-60	-1.9*	/	-3.1	577	271
O=C(NCc1cccnc1)NC1(C(F)(F)F)Oc2ccc(Cl)cc2O1 (configuration not stated)	/	-17	4	-1.6*	-10	-0.1	410*	246
CC1CCCN(c2nc3ccsc3c(=O)s2)C1 (configuration not stated)	3.8*	40	60*	-7.2*	15	0.092	273*	201
CCN(CC)CCOC(=O)c1ccc(NC(=O)COc2cc(=O)n(CC)c3ccccc23)cc1	-0.93	-19	0	-3.4*	/	1.2	576*	184
Cc1csc(NC(=O)c2ccccc2C(=O)O)n1	-0.35	23	0	-3*	-13	-0.17	605	254
CCOc1ccc2nc(NC(=O)Cn3cnc4c3c(=O)n(C)c(=O)n4C)sc2c1	-1.1	6	-4	0.15	/	0.19	/	/
COc1cc(S(=O)(=O)N2CCCCC2)ccc1NC(=O)c1ccc(F)cc1	-0.014	-16	-1	0.38	-42	-0.89	/	/
O=C(Cn1c(-c2cscn2)nc2ccccc21)Nc1ccccc1F	/	/	/	/	4	/	/	/
CCN(CC)C(=O)c1sc(NC(=O)c2ccoc2C)c(C(=O)OC)c1C	1.1	13	18	0.26	/	-0.077	/	/
Cc1ccc(N2CCN(CCc3nc4cc(NS(C)(=O)=O)ccc4n3C)CC2)cc1	-2	-1	-2	-3.7*	27	1.7	503*	234
Cn1c(SCC(=O)Nc2nccs2)nnc1-c1ccncc1	-0.13	5	-3	-6.1*	-15	-0.6	662	155
C=CCc1ccc(OCC(O)CN2CCCCC2C)c(OC)c1 (configuration not stated)	/	20	14	-2.5*	22	0.046	574	238
CC1=CC(=C2C(=O)c3ccccc3C2=O)C=C(C)O1	/	42	57*	-1.1*	-12	0.093	546	204
SMILES	D1 mod	SF-1 act	RORa activator	M1 antagonist	Htt clearance	M1 ag	M1 antag conf	mGluR4 antag
Cc1ccc(C2CN(c3ccccc3)CC2C(=O)c2ccc(F)cc2)cc1 (configuration not stated)	/	/	/	/	14	/	/	/
CC[N+](C)(CC)CCOC(=O)C(O)(c1ccccc1)C1CCCCC1 (configuration not stated)	0.87	4	-2	-16*	/	-0.39	10*	213
CC1CCCCN1CCNC(=O)c1cc2c(-c3ccccc3F)nn(C)c2s1 (configuration not stated)	-5.7*	14	3	-5.5*	/	-0.1	374*	207
CCCCn1c(N)c(N(CCC(C)C)C(=O)CSc2nnc(C)s2)c(=O)[nH]c1=O	0.1	0	-6	-0.38	-7	-0.16	/	/
Cc1ccc(-c2nnc3sc(C4COc5ccccc5O4)nn23)cc1 (configuration not stated)	1	5	-9	-3.4*	/	0.31	476	223
CCn1ccc(C(=O)Oc2ccc(Cl)cc2)n1	/	/	/	/	4	/	/	/
Cc1cccc(OCc2nnc(SCC(=O)Nc3ccc(C)c(Cl)c3)o2)c1	0.53	-13	-23	-2	/	0.27	/	/
Cc1ccc(-c2nnn(CC(=O)N(Cc3ccccc3)C(C(=O)NC3CCCC3)c3ccncc3)n2)o1 (configuration not stated)	-0.11	4	5	0.12	40	-0.43	/	/
CCC(=O)Nc1ccc(NC(=O)CN2CCCC(C)C2)c(Cl)c1 (configuration not stated)	-0.057	-8	0	-2.8*	/	-1.4	613	201
O=C(CSc1nc2c(cnn2-c2ccccc2)c(=O)[nH]1)N1CCOCC1	0.22	-8	18	-0.81	28	0.56	/	/
COc1cc2c(C(=O)NCCCN3CC(C)CC(C)C3)cn(CC(C)C)c(=O)c2cc1OC (configuration not stated)	/	27	5	-2.5*	1	-0.13	499*	238
Cc1ccc(C)c(N2CCN(S(=O)(=O)c3ccc4c(c3)OCCO4)CC2)c1	-0.36	1	2	-1*	35	-0.13	641	235
CSCCC(NC(=O)c1ccccc1)C(=O)NCc1ccco1 (configuration not stated)	-0.68	4	-17	-2.3	/	0.051	/	/
CCOC(=O)COc1ccc2c(c1)c(C(=O)OCC)c(C)n2CC	0.41	0	-21	-0.37	-10	-0.34	/	/
CC(C)(O)C#CC#CCN1CCOCC1	-0.46	-9	13	-1.1*	/	-0.88	637	191
CC(Cc1cccs1)NC(=O)Nc1ccccc1 (configuration not stated)	-0.034	22	7	-3.2*	33	0.13	588	188
